# Assay results of several laboratories.
# Lines come from different studies, so protocols differ.
# Read-out: cell growth or viability
SMILES,cell line,assay,conditions,measurement,value
CC1=C(O)C(=O)C=C2C1=CC=C1[C@@]2(C)CC[C@@]2(C)[C@@H]3C[C@](C)(C(=O)OCCCBr)CC[C@]3(C)CC[C@]12C,MGC-803,MTT,48 h,IC50,400 nM
COc1cccc(Oc2ccccc2NC(=O)CNC(=O)c2cccc3ccccc23)c1,NCI/ADR-RES,SRB,48 h,GI50,240 nM
Cc1cc(C)n(C(=S)[S][Au][PH](CCCCCC[PH]([Au][S]C(=S)n2nc(C)cc2C)(c2ccccc2)c2ccccc2)(c2ccccc2)c2ccccc2)n1,NCI/ADR-RES,SRB,,GI50,1300 nM
O=C(O)c1ccc(CN2CCC(CN[C@@H]3C[C@H]3c3ccccc3)CC2)cc1,NCI-H510A,resazurin,10 days,EC50,109 nM
Cn1nnc2c(C(N)=O)ncn2c1=O,HGC-27,,,EC50,176000 nM
COc1ccc(-c2ccc(-c3ccc(C(=N)N)nc3)s2)cc1Cl,NCI/ADR-RES,SRB,,GI50,2010 nM
C=CC(=O)N1CCN(c2nc(=O)n(-c3c(C)ccnc3C(C)C)c3nc(-c4c(O)cccc4F)c(F)cc23)[C@@H](C)C1,GP2d,,5 days,EC50,> 10000 nM
S=C([S][Au-][P+](CCCCCC[P+]([Au-][S]C(=S)n1cccn1)(c1ccccc1)c1ccccc1)(c1ccccc1)c1ccccc1)n1cccn1,NCI/ADR-RES,SRB,,GI50,3990 nM
CN1CCN(C(=O)[C@H](CCCN[C@@H]2C[C@H]2c2ccc(F)cc2)NC(=O)c2ccc(-n3ccnn3)cc2)CC1,NCI-H510A,resazurin,10 days,EC50,10.5 nM
COc1ccc(-c2ccc(-c3ccc(C(=N)N)nc3)s2)cc1,NCI/ADR-RES,SRB,,GI50,1940 nM
C=CC(=O)N1CCN(c2cc(-c3noc([C@@]4(C)CCCc5sc(N)c(C#N)c54)n3)nc(N3CCN(C)C[C@@H]3C)c2)CC1,GP2d,,5 days,EC50,4500 nM
